Experimental data collected from several papers.
Cell line: MRC5
Effect on: cell growth or viability

CC(C)=CCC/C(C)=C/COc1ccc2ccc(=O)oc2c1 gave an IC50 of 68.9 µM (MTT; 24 h).
COc1ccc(CN2C[C@H]3CC[C@@H]4[C@]5(C)COC(C)(C)O[C@@H]5CC[C@@]4(C)[C@@H]3C[C@@H]2C2=CCOC2=O)cc1 has a cell death of 5.1% (ATP luminescence; 25 µM, 72 h).
Cc1cn([C@@H]2C[C@H](O)[C@@H](CNC(=O)Nc3ccc(N4CCCCC4)cc3)O2)c(=O)[nH]c1=O gave a CC50 of over 50 µM.
For COC(=O)N[C@H](C(=O)N1CCC[C@H]1c1nc(-c2ccc(-c3ccc(-c4c[nH]c([C@@H]5CCCN5C(=O)[C@@H](NC(=O)OC)C(C)C)n4)cc3)cc2)c[nH]1)C(C)C, the CC50 was 29 µM (5 days).
Cc1cn([C@@H]2C[C@H](O)[C@@H](CNC(=O)Nc3ccc(OCc4ccccc4)cc3)O2)c(=O)[nH]c1=O has a CC50 of over 50 µM.
For CCCCN1C[C@H]2CC[C@@H]3[C@](C)(COC(C)=O)[C@H](OC(C)=O)CC[C@@]3(C)[C@@H]2C[C@@H]1C1=CCOC1=O, the cell death was -6% (ATP luminescence; 25 µM, 72 h).
The IC50 of COc1c2ccoc2c(OCC=C(C)C)c2oc(=O)ccc12 is reported as over 100 µM (MTT; 24 h).
For O=C(C=C[c-]1cccc1)c1ccc[nH]1.[Fe+2].c1cc[cH-]c1, the viability was about 100% (MTT; 100 µM).
